ChEMBL document CHEMBL1138835, “Inhibitors of multiple mutants of Plasmodium falciparum dihydrofolate reductase and their antimalarial activities” (J Med Chem, 2004)

Assays:
KB [1] = assay: In vitro cytotoxicity against Plasmodium falciparum infected KB cell line; assay type: functional, cell-based; details: Homo sapiens
Summary of the method: (§1)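 Cytotoxicity (IC50, μM) run against three mammalian lines: Vero (African green monkey kidney fibroblasts), KB (human epidermoid carcinoma) and BC (human breast cancer). Testing followed the Skehan et al. protocol.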

BC [2] = assay: In vitro cytotoxicity against BC cell line.; details: Homo sapiens
Vero [3] = assay: In vitro cytotoxicity against Plasmodium falciparum infected vero cell line.; assay type: functional, cell-based; details: Chlorocebus sabaeus; summary of the method: as §1
KB [4] = assay: Relative antiplasmodial activity to cytotoxicity in Plasmodium falciparum Csl-2 infected KB cells; assay type: functional
[5] = target: Bifunctional dihydrofolate reductase-thymidylate synthase (Plasmodium falciparum K1, UniProt P13922, C59R/N51I/S108N); assay: Binding affinity towards mutant dihydrofolate reductase (N51I+C59R+S108N DHFR) of Plasmodium falciparum
KB [6] = assay: Relative antiplasmodial activity to cytotoxicity in Plasmodium falciparum TM4/8.2 infected KB cells; assay type: functional
[7] = system: Bifunctional dihydrofolate reductase-thymidylate synthase (Plasmodium falciparum K1), P13922 [UNDEFINED MUTATION]; assay: Ratio of binding affinity for mutant (A16V+S108T) to that of wild type dihydrofolate reductase
Summary of the method: (§2)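 Each ratio is Ki for the mutant PfDHFR divided by Ki for wild-type PfDHFR. The recombinant enzymes were expressed in E. coli BL21(DE3)pLysS and purified on methotrexate-Sepharose. Ki was derived assuming inhibitors compete with substrate binding.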

[8] = target: Bifunctional dihydrofolate reductase-thymidylate synthase (Plasmodium falciparum K1, UniProt P13922, C59R/I164L/N51I/S108N); assay: Binding affinity towards mutant dihydrofolate reductase (N51I+C59R+S108N+I164L DHFR) of Plasmodium falciparum
KB [9] = assay: Relative antiplasmodial activity to cytotoxicity in Plasmodium falciparum V1/S infected KB cells; assay type: functional
Vero [10] = assay: Relative antiplasmodial activity to cytotoxicity in Plasmodium falciparum TM4/8.2 infected Vero cells; assay type: functional
[11] = system: Bifunctional dihydrofolate reductase-thymidylate synthase (Plasmodium falciparum K1), P13922 [UNDEFINED MUTATION]; assay: Ratio of binding affinity for mutant (N51I+C59R+S108N+I164L) to that of wild type dihydrofolate reductase; summary of the method: as §2
[12] = system: Bifunctional dihydrofolate reductase-thymidylate synthase (Plasmodium falciparum K1), P13922 [UNDEFINED MUTATION]; assay: Ratio of binding affinity for mutant (C59R+S108N+I164L) to that of wild type dihydrofolate reductase; summary of the method: as §2
[13] = target: Bifunctional dihydrofolate reductase-thymidylate synthase (Plasmodium falciparum K1, UniProt P13922, C59R/I164L/S108N); assay: Binding affinity towards mutant dihydrofolate reductase (C59R+S108N+I164L DHFR) of Plasmodium falciparum
Vero [14] = assay: Relative antiplasmodial activity to cytotoxicity in Plasmodium falciparum V1/S infected Vero cells; assay type: functional
BC [15] = assay: Relative antiplasmodial activity to cytotoxicity in Plasmodium falciparum Csl-2 infected BC cells; assay type: functional
Vero [16] = assay: Relative antiplasmodial activity to cytotoxicity in Plasmodium falciparum Csl-2 infected Vero cells; assay type: functional
[17] = target: Bifunctional dihydrofolate reductase-thymidylate synthase (Plasmodium falciparum K1) (UniProt P13922); assay: Ratio of binding affinity for mutant (N51I+C59R+S108N) to that of wild type dihydrofolate reductase; summary of the method: as §2
[18] = target: Bifunctional dihydrofolate reductase-thymidylate synthase (Plasmodium falciparum K1, UniProt P13922, A16V/S108T); assay: Binding affinity towards mutant dihydrofolate reductase (A16V+S108T DHFR) of Plasmodium falciparum.
BC [19] = assay: Relative antiplasmodial activity to cytotoxicity in Plasmodium falciparum TM4/8.2 infected BC cells; assay type: functional

Sequence of Bifunctional dihydrofolate reductase-thymidylate synthase (Plasmodium falciparum K1) (P13922 whole entry, looked up): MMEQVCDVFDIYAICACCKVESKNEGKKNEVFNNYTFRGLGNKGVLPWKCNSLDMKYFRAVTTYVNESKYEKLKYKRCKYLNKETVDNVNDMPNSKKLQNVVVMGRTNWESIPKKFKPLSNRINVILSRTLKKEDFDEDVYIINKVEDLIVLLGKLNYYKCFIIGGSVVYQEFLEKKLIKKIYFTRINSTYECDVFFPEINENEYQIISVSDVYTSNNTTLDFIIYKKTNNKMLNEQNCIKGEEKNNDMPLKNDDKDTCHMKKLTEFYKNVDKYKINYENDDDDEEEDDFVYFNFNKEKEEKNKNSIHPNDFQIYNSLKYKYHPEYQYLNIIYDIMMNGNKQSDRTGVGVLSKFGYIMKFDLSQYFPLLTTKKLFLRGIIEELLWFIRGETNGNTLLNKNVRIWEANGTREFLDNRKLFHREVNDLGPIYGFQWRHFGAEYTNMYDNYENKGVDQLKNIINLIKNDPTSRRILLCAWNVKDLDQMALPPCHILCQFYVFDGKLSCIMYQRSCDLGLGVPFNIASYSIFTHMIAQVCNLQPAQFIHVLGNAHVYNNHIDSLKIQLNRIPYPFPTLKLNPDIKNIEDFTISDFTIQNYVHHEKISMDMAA
Sequence of Bifunctional dihydrofolate reductase-thymidylate synthase (Plasmodium falciparum K1, UniProt P13922, C59R/I164L/N51I/S108N) (P13922 whole entry, looked up, stated change not applied): as the sequence (P13922 whole entry, looked up) above
Sequence of Bifunctional dihydrofolate reductase-thymidylate synthase (Plasmodium falciparum K1, UniProt P13922, A16V/S108T) (P13922 whole entry, looked up, stated change not applied): as the sequence (P13922 whole entry, looked up) above
Sequence of Bifunctional dihydrofolate reductase-thymidylate synthase (Plasmodium falciparum K1, UniProt P13922, C59R/N51I/S108N) (P13922 whole entry, looked up, stated change not applied): as the sequence (P13922 whole entry, looked up) above
Sequence of Bifunctional dihydrofolate reductase-thymidylate synthase (Plasmodium falciparum K1, UniProt P13922, C59R/I164L/S108N) (P13922 whole entry, looked up, stated change not applied): as the sequence (P13922 whole entry, looked up) above
Sequence of Bifunctional dihydrofolate reductase-thymidylate synthase (Plasmodium falciparum K1), P13922 [UNDEFINED MUTATION] (P13922 whole entry, looked up, stated change not applied): as the sequence (P13922 whole entry, looked up) above

With `CC1(C)N=C(N)N=C(N)N1c1cccc(Cl)c1` the IC50 (KB [1]) was 4000 nM, the IC50 (BC [2]) was 8900 nM and the IC50 (Vero [3]) was 49000 nM.

For `NC1=NC(c2cccc(Oc3ccc(Cl)cc3)c2)N(c2cccc(Cl)c2)C(N)=N1` (stereo not drawn), the Safety ratio (KB [4]) was 2.3, the Ki [5] was 1.9 nM and the IC50 (KB [1]) was 7000 nM. For the same compound, the Safety ratio (KB [6]) was 1.8, the IC50 (BC [2]) was 10000 nM and the Ratio [7] was 2.7. It also gave a Ki [8] of 8 nM, an IC50 (Vero [3]) of 31000 nM and a Safety ratio (KB [9]) of 2.2. The Safety ratio (Vero [10]) was 7.9, the Ratio [11] was 6.1 and the Ratio [12] was 3.9. The Ki [13] was 5.1 nM, the Safety ratio (Vero [14]) was 9.7 and the Safety ratio (BC [15]) was 3.2. It also gave a Safety ratio (Vero [16]) of 10, a Ratio [17] of 1.5 and a Ki [18] of 3.5 nM. The Safety ratio (BC [19]) was 2.6.

`CCCC1(C)N=C(N)N=C(N)N1c1ccc(Cl)cc1` (stereo not drawn) gave a Ki [5] of 560 nM, a Ratio [7] of 2640 and a Ki [8] of 4430 nM. It also gave a Ratio [11] of 1270, a Ratio [12] of 1040 and a Ki [13] of 3650 nM. For the same compound, the Ratio [17] was 160 and the Ki [18] was 9230 nM.

Compound `CCCCCCC1(C)N=C(N)N=C(N)N1c1cccc(Cl)c1` (stereo not drawn) has a Safety ratio (KB [4]) of 8.2, a Ki [5] of 5.5 nM and an IC50 (KB [1]) of 4000 nM. For the same compound, the Safety ratio (KB [6]) was 66.7, the IC50 (BC [2]) was 2200 nM and the Ratio [7] was 41.9. For the same compound, the Ki [8] was 15.9 nM, the IC50 (Vero [3]) was 230000 nM and the Safety ratio (KB [9]) was 1.3. For the same compound, the Safety ratio (Vero [10]) was 3833, the Ratio [11] was 6.58 and the Ratio [12] was 5. It also gave a Ki [13] of 12.1 nM, a Safety ratio (Vero [14]) of 71.9 and a Safety ratio (BC [15]) of 4.5. The Safety ratio (Vero [16]) was 469, the Ratio [17] was 2.3 and the Ki [18] was 101 nM. It also gave a Safety ratio (BC [19]) of 36.7.

Work on `Nc1nc(N)c(-c2ccccc2)c(CCCOC(=O)c2ccccc2)n1` yielded a Ki [5] of 0.7 nM, a Ki [8] of 14 nM and a Ratio [11] of 4.1. The Ratio [12] was 0.8, the Ki [13] was 2.7 nM and the Ratio [17] was 0.2.

`NC1=NC(c2cccc(OCc3ccccc3)c2)N(c2ccc(Cl)cc2)C(N)=N1` (stereo not drawn) showed a Ki [5] of 220 nM, a Ratio [7] of 8.9 and a Ki [8] of 638 nM. It also gave a Ratio [11] of 911, a Ratio [12] of 1100 and a Ki [13] of 771 nM. It also gave a Ratio [17] of 315 and a Ki [18] of 6.2 nM.

In the case of `Nc1nc(N)c(-c2cccc(Cl)c2)c(CCCOC(=O)c2ccccc2)n1`, the Safety ratio (KB [4]) is reported as 4.4, the Ki [5] is reported as 0.8 nM and the IC50 (KB [1]) is reported as 8400 nM. For the same compound, the Safety ratio (KB [6]) was 4, the IC50 (BC [2]) was 9500 nM and the Ki [8] was 3.6 nM. The IC50 (Vero [3]) was 61000 nM, the Safety ratio (KB [9]) was 1.1 and the Safety ratio (Vero [10]) was 29. The Ratio [11] was 2.4, the Ratio [12] was 0.5 and the Ki [13] was 0.8 nM. The Safety ratio (Vero [14]) was 8.1, the Safety ratio (BC [15]) was 5 and the Safety ratio (Vero [16]) was 32.1. For the same compound, the Ratio [17] was 0.5 and the Safety ratio (BC [19]) was 4.5.

For `Nc1nc(N)c(-c2cccc(Cl)c2)c(CCCOC(=O)OCc2ccccc2)n1`, the Safety ratio (KB [4]) was 0.8, the Ki [5] was 1.1 nM and the IC50 (KB [1]) was 1600 nM. The Safety ratio (KB [6]) was 0.8, the IC50 (BC [2]) was 3600 nM and the Ki [8] was 3.6 nM. The IC50 (Vero [3]) was 5200 nM, the Safety ratio (KB [9]) was 0.3 and the Safety ratio (Vero [10]) was 2.7. For the same compound, the Ratio [11] was 3, the Ratio [12] was 0.7 and the Ki [13] was 0.8 nM. It also gave a Safety ratio (Vero [14]) of 0.9, a Safety ratio (BC [15]) of 1.9 and a Safety ratio (Vero [16]) of 2.7. For the same compound, the Ratio [17] was 0.9 and the Safety ratio (BC [19]) was 1.9.

`NC1=NC(c2cccc(Oc3ccccc3)c2)N(c2cccc(Cl)c2)C(N)=N1` (stereo not drawn) gave a Safety ratio (KB [4]) of 1.2, a Ki [5] of 2.5 nM and an IC50 (KB [1]) of 4000 nM. For the same compound, the Safety ratio (KB [6]) was 1.8, the IC50 (BC [2]) was 8400 nM and the Ratio [7] was 2.3. It also gave a Ki [8] of 5.8 nM, an IC50 (Vero [3]) greater than 50000 nM and a Safety ratio (KB [9]) of 1.1. The Safety ratio (Vero [10]) was greater than 22.7, the Ratio [11] was 5.3 and the Ratio [12] was 2.7. The Ki [13] was 3 nM, the Safety ratio (Vero [14]) was greater than 13.9 and the Safety ratio (BC [15]) was 2.5. For the same compound, the Safety ratio (Vero [16]) was greater than 14.7, the Ratio [17] was 2.3 and the Ki [18] was 2.5 nM. It also gave a Safety ratio (BC [19]) of 3.8.

Work on `NC1=NC(c2ccccc2)N(c2ccc(Cl)cc2)C(N)=N1` (stereo not drawn) yielded a Ki [5] of 196 nM, a Ki [8] of 2440 nM and a Ki [13] of 1870 nM.

`NC1=NC(c2cccc(OCc3ccccc3)c2)N(c2cccc(Cl)c2)C(N)=N1` (stereo not drawn) gave a Safety ratio (KB [4]) of 1.1, a Ki [5] of 3.2 nM and an IC50 (KB [1]) of 8000 nM. For the same compound, the Safety ratio (KB [6]) was 2, the IC50 (BC [2]) was 22000 nM and the Ratio [7] was 1.4. The Ki [8] was 7.7 nM, the IC50 (Vero [3]) was greater than 50000 nM and the Safety ratio (KB [9]) was 1. It also gave a Safety ratio (Vero [10]) greater than 12.5, a Ratio [11] of 3.3 and a Ratio [12] of 1.6. For the same compound, the Ki [13] was 3.6 nM, the Safety ratio (Vero [14]) was greater than 6.1 and the Safety ratio (BC [15]) was 2.9. The Safety ratio (Vero [16]) was greater than 6.7, the Ratio [17] was 1.4 and the Ki [18] was 3.2 nM. The Safety ratio (BC [19]) was 5.5.
